# The source made the active and inactive calls. The calls are words filed in the database; no cut-off is given here.
# Experiments:
# [1] = tested on: Rattus norvegicus; experiment: Anticonvulsant activity in Sprague-Dawley rat assessed as protection against maximal electroshock-induced seizures at 30 mg/kg, po after 1 hr; assay type: functional, organism-based
# How it was run: (§1)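 Sprague-Dawley rats were given 30 mg/kg p.o. in 0.5% methylcellulose. Maximal electroshock was applied at 0.25, 0.5, 1.0, 2.0 and 4 h after dosing. Results are reported as number of rats protected / number tested.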
# [2] = tested on: Rattus norvegicus; experiment: Neurotoxicity in Sprague-Dawley rat at 30 mg/kg, po after 4 hrs; assay type: toxicity, organism-based; conditions: in vivo
# How it was run: (§2)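 Sprague-Dawley rats were given 30 mg/kg orally in 0.5% methylcellulose. Neurotoxicity was checked at 0.25, 0.5, 1.0, 2.0 and 4 h after dosing. Results are given as number of rats showing neurotoxicity/number tested.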
# [3] = tested on: Rattus norvegicus; experiment: Anticonvulsant activity in Sprague-Dawley rat assessed as protection against maximal electroshock-induced seizures at 30 mg/kg, po after 4 hrs; assay type: functional, organism-based; how it was run: as §1
# [4] = in vitro; conditions: human, HepG2 cells
# [5] = Hepatotoxicity against human HepG2 cells assessed as cell viability at 100 uM after 24 hrs by MTT assay relative to control
# [6] = tested on: Rattus norvegicus; experiment: Anticonvulsant activity in Sprague-Dawley rat assessed as protection against maximal electroshock-induced seizures at 30 mg/kg, po after 2 hrs; assay type: functional, organism-based; how it was run: as §1
# [7] = tested on: Mus musculus; experiment: Anticonvulsant activity in albino Carworth Farms No.1 mouse assessed as protection against 6-Hz electroshock-induced seizures at 100 mg/kg, ip after 0.25 hrs; assay type: functional, organism-based
# How it was run: (§3)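 Carworth Farms No.1 albino mice were dosed i.p. at 100 mg/kg (0.5% methylcellulose solution or suspension). 6-Hz seizures were induced at 32 mA at 0.25, 0.5, 1.0, 2.0 and 4 h after injection. Results are given as animals protected / animals tested.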
# [8] = tested on: Rattus norvegicus; experiment: Neurotoxicity in Sprague-Dawley rat at 30 mg/kg, po after 0.5 hrs; assay type: toxicity, organism-based; conditions: in vivo; how it was run: as §2
# [9] = tested on: Mus musculus; experiment: Anticonvulsant activity in albino Carworth Farms No.1 mouse assessed as protection against 6-Hz electroshock-induced seizures at 100 mg/kg, ip after 1 hr; assay type: functional, organism-based; how it was run: as §3
# [10] = in vitro; conditions: human, HepG2 cells; remark: listed apart in the source
# [11] = tested on: Mus musculus; experiment: Anticonvulsant activity in albino Carworth Farms No.1 mouse assessed as protection against 6-Hz electroshock-induced seizures at 100 mg/kg, ip after 0.5 hrs; assay type: functional, organism-based; how it was run: as §3
# [12] = Protection index, ratio of TD50 for neurotoxicity in ip dosed albino Carworth Farms No.1 mouse to ED50 for anticonvulsant activity in ip dosed albino Carworth Farms No.1 mouse assessed as protection against 6-Hz electroshock-induced seizures; assay type: toxicity, organism-based; conditions: in vivo, read-out: Ratio TD50/ED50
# How it was run: (§4)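 Graded i.p. doses in 0.5% methylcellulose were given to albino Carworth Farms No.1 mice. ED50 was determined in MES, scPTZ or 6-Hz (32 mA) tests, and TD50 by rotarod. Both were reported with 95% confidence intervals. PI was calculated as TD50/ED50.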
# [13] = tested on: Mus musculus; experiment: Anticonvulsant activity in ip dosed albino Carworth Farms No.1 mouse assessed as protection against 6-Hz electroshock-induced seizures after 0.25 hrs; assay type: functional; conditions: Carworth Farms No.1, ip
# How it was run: (§5)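 Quantitative i.p. evaluation in Carworth Farms No.1 albino mice, with graded doses in 0.5% methylcellulose. MES, scPTZ or 6-Hz (32 mA) seizure tests were run at 0.25 h.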
# [14] = tested on: Rattus norvegicus; experiment: Anticonvulsant activity in Sprague-Dawley rat assessed as protection against maximal electroshock-induced seizures at 30 mg/kg, po after 0.25 hrs; assay type: functional, organism-based; how it was run: as §1
# [15] = tested on: Rattus norvegicus; experiment: Neurotoxicity in Sprague-Dawley rat at 30 mg/kg, po after 0.25 hrs; assay type: toxicity, organism-based; conditions: in vivo; how it was run: as §2
# [16] = tested on: Rattus norvegicus; experiment: Neurotoxicity in Sprague-Dawley rat at 30 mg/kg, po after 1 hr; assay type: toxicity, organism-based; conditions: in vivo; how it was run: as §2
# [17] = tested on: Rattus norvegicus; experiment: Anticonvulsant activity in po dosed Sprague-Dawley rat assessed as protection against subcutaneous dosed pentetrazol-induced seizures after 1 hr; assay type: functional
# How it was run: (§6)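 Sprague-Dawley rats received graded oral doses suspended or dissolved in 0.5% methylcellulose. Challenge was maximal electroshock or subcutaneous pentetrazol at the stated time after dosing.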
# [18] = Protection index, ratio of TD50 for neurotoxicity in ip dosed albino Carworth Farms No.1 mouse to ED50 for anticonvulsant activity in ip dosed albino Carworth Farms No.1 mouse assessed as protection against maximal electroshock-induced seizures; assay type: toxicity, organism-based; conditions: in vivo, read-out: Ratio TD50/ED50
# How it was run: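 Graded i.p. doses in 0.5% methylcellulose were given to albino Carworth Farms No.1 mice. ED50 was determined in MES, scPTZ or 6-Hz (32 mA) tests, and TD50 by rotarod. PI was calculated as TD50/ED50.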
# [19] = tested on: Mus musculus; experiment: Anticonvulsant activity in ip dosed albino Carworth Farms No.1 mouse assessed as protection against subcutaneous dosed pentetrazol-induced seizures after 0.25 hrs; assay type: functional; conditions: Carworth Farms No.1, 0.25 h; how it was run: as §5
# [20] = tested on: Rattus norvegicus; experiment: Anticonvulsant activity in po dosed Sprague-Dawley rat assessed as protection against maximal electroshock-induced seizures after 1 hr; assay type: functional; how it was run: as §6
# [21] = tested on: Mus musculus; experiment: Anticonvulsant activity in ip dosed albino Carworth Farms No.1 mouse assessed as protection against maximal electroshock-induced seizures after 0.25 hrs; assay type: functional; conditions: Carworth Farms No.1, ip; how it was run: as §5
# [22] = Neurotoxicity in po dosed Sprague-Dawley rat after 1 hr by rotarod test; assay type: toxicity, organism-based; conditions: in vivo
# [23] = Protection index, ratio of TD50 for neurotoxicity in ip dosed albino Carworth Farms No.1 mouse to ED50 for anticonvulsant activity in ip dosed albino Carworth Farms No.1 mouse assessed as protection against subcutaneous dosed pentetrazol-induced seizures; assay type: toxicity, organism-based; conditions: in vivo, intraperitoneal, read-out: Ratio TD50/ED50; how it was run: as §4
# [24] = Protection index, ratio of TD50 for neurotoxicity in po dosed Sprague-Dawley rat to ED50 for anticonvulsant activity in po dosed Sprague-Dawley rat assessed as maximal electroshock-induced seizures; assay type: toxicity, organism-based; conditions: in vivo
# [25] = tested on: Rattus norvegicus; experiment: Anticonvulsant activity in po dosed Sprague-Dawley rat assessed as protection against maximal electroshock-induced seizures after 0.5 hrs; assay type: functional; how it was run: as §6
# [26] = tested on: Rattus norvegicus; experiment: Anticonvulsant activity in po dosed Sprague-Dawley rat assessed as protection against subcutaneous dosed pentetrazol-induced seizures after 0.5 hrs; assay type: functional; how it was run: as §6
# [27] = Neurotoxicity in po dosed Sprague-Dawley rat after 0.5 hrs by rotarod test; assay type: toxicity, organism-based; conditions: in vivo
# [28] = Protection index, ratio of TD50 for neurotoxicity in po dosed Sprague-Dawley rat to ED50 for anticonvulsant activity in po dosed Sprague-Dawley rat assessed as subcutaneous dosed pentetrazol-induced seizures; assay type: toxicity, organism-based; conditions: in vivo
Structure (SMILES),Activity [1],Activity [2],Activity [3],"viability at 24 h, 10 µM [4]","viability at 24 h, 100 µM [5]",Activity [6],Activity [7],Activity [8],Activity [9],"viability at 24 h, 25 µM [10]",Activity [11],selectivity ratio [12],ED50 [13],Activity [14],Activity [15],Activity [16],selectivity ratio [18],ED50 [19],ED50 [21],selectivity ratio [24],also measured
CC(C)C(CO)NC(=O)/C=C/c1ccccc1 (racemic),inactive,Non-toxic,inactive,98%,82.2%,inactive,Active,Non-toxic,inactive,98%,Active,1.8,106 mg/kg,inactive,Non-toxic,Non-toxic,,,,,
CC(CO)NC(=O)/C=C/c1ccccc1 (racemic),inactive,Non-toxic,inactive,98%,92.2%,inactive,,Non-toxic,inactive,98%,,3.7,60.9 mg/kg,inactive,Non-toxic,Non-toxic,2.6,110 mg/kg,86.6 mg/kg,> 8.1,ED50 [17]: > 250 mg/kg; ED50 [20]: 31 mg/kg; TD50 at 1 h [22]: > 250 mg/kg; selectivity ratio [23]: 2
O=C(/C=C/c1ccccc1)N1CCC(O)CC1,inactive,Non-toxic,inactive,,,inactive,,Non-toxic,,,,,,inactive,Non-toxic,Non-toxic,,,,,
CCC(O)CNC(=O)/C=C/c1ccccc1 (racemic),inactive,Non-toxic,inactive,98%,85.9%,inactive,Active,Non-toxic,inactive,97%,,,,Active,Non-toxic,Non-toxic,,,,> 12.1,ED50 [25]: 41.5 mg/kg; ED50 [26]: > 250 mg/kg; TD50 at 0.5 h [27]: > 500 mg/kg
CC(O)CNC(=O)/C=C/c1ccccc1 (racemic),inactive,Non-toxic,inactive,99%,91.9%,inactive,Active,Non-toxic,Active,99%,Active,,,inactive,Non-toxic,Non-toxic,2.9,77.1 mg/kg,47.1 mg/kg,> 11,selectivity ratio [28]: > 10.8; ED50 [25]: 22.8 mg/kg; ED50 [26]: 46.2 mg/kg; selectivity ratio [23]: 1.8; TD50 at 0.5 h [27]: > 500 mg/kg

# Source: ChEMBL document CHEMBL3739352, “Anticonvulsant activity, crystal structures, and preliminary safety evaluation of N-trans-cinnamoyl derivatives of selected (un)modified aminoalkanols” (Eur J Med Chem, 2016)
